In ChEMBL document CHEMBL4196174, “Discovery of Indole Derivatives as Novel and Potent Dengue Virus Inhibitors” (J Med Chem, 2018):
In brackets after ≈: the same amount, converted by molar mass.

Experiments:
[1] = tested on: dengue virus type 2; assay: Antiviral activity against Dengue virus 2 Rega infected in African green monkey Vero cells assessed as reduction in viral yield after 4 days by qRT-PCR analysis; type: functional, organism-based
How it was run: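 Virus yield reduction in Vero cells (seeded 5×10^4/well). Next day infected with DENV (MOI 0.01) in assay medium (MEM, 2% FBS, 0.075% bicarbonate, 2 mM L-glutamine). After 1 h, input virus was removed and cells rinsed 3 times. Medium with 3- or 5-fold compound serial dilutions was then added. Incubation was 4 days (DENV-2, DENV-4) or 7 days (DENV-1, DENV-3). Supernatant viral RNA was measured by RT-qPCR, and EC50 obtained by logarithmic interpolation.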

[2] = (§1) Cytotoxicity against African green monkey Vero cells assessed as cell growth inhibition after 4 days by MTS/PMS method; type: cell-based; conditions: chlorocebus sabaeus, Vero cells
How it was run: (§2)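 Cytotoxicity run as in the yield assay, but without virus. Vero cells (5×10^4/well) were exposed to 3- or 5-fold serial dilutions in MEM with 2% FBS. Viability was read by the MTS/PMS colorimetric method. CC50 was derived by logarithmic interpolation.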

[3] = tested on: Salmonella typhimurium; assay: Mutagenicity in Salmonella typhimurium in absence of human liver S9 fraction by Ames test; type: toxicity, organism-based; conditions: salmonella enterica subsp. enterica serovar typhimurium
[4] = tested on: Salmonella typhimurium; assay: Mutagenicity in Salmonella typhimurium in presence of human liver S9 fraction by Ames test; type: toxicity, organism-based; conditions: salmonella enterica subsp. enterica serovar typhimurium
[5] = Drug metabolism in rat liver microsomes after 15 mins; type: ADME, microsome; conditions: for metabolised at 0.25 h: liver microsomes, read-out: Drug metabolism
How it was run: (§3)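 Percentage of compound metabolized after 15 min incubation with human or rat liver microsomes.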

[6] = Solubility of the compound in DMSO solution at pH 7.4; type: physicochemical
How it was run: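 Solubility measured at pH 7.4, starting from a DMSO solution.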

[7] = Drug metabolism in human liver microsomes after 15 mins; type: ADME, microsome; conditions: for metabolised at 0.25 h: liver microsomes, read-out: Drug metabolism; how it was run: as §3
[8] = tested on: Vero; assay: as §1; type: cell-based; conditions: chlorocebus sabaeus, vero, 96 h; how it was run: as §2

| SMILES | EC50 ([1]; Dengue virus, Rega, Vero, 96 h) [µM] | CC50 at 96 h [2] [µM] | also measured |
| --- | --- | --- | --- |
| COc1nc(NC(C(=O)c2c[nH]c3ccccc23)c2ccccc2)ns1 (stereo not given) | 3.3 | 90 |  |
| CCOc1cc(NC(C(=O)c2c[nH]c3ccccc23)c2ccccc2)cc(OC)c1 (stereo not given) | 0.018 | 13 |  |
| COc1cccc(NC(C(=O)c2c[nH]c3ccccc23)c2cc3ccccn3n2)c1 (stereo not given) | 0.028 | 26 |  |
| O=C(c1c[nH]c2ccccc12)C(NC1CCCC1)c1ccccc1 (stereo not given) | 15 | 86 |  |
| COc1cc(NC(C(=O)c2c[nH]c3ccc(CO)cc23)c2ccccc2)cc(OC)c1 (stereo not given) | 0.106 | 65 |  |
| COc1cccc(NC(C(=O)c2c[nH]c3cc(Cl)ccc23)c2ccccc2)c1 (stereo not given) | 0.013 | 13 |  |
| O=C(c1c[nH]c2ccccc12)C(Nc1cc(F)cc(F)c1)c1ccccc1 (stereo not given) | 1.7 | 23 |  |
| COc1cccc(NC(C(=O)c2c[nH]c3cc(OC)ccc23)c2ccccc2)c1 (stereo not given) | 0.043 | 13 |  |
| COc1cccc(NC(C(=O)c2c[nH]c3ccccc23)c2ccsc2)c1 (stereo not given) | 0.134 | 15 |  |
| COc1cc(NC(C(=O)c2c[nH]c3ccccc23)c2ccccc2)cc(OCCN(C)C)c1 (stereo not given) | 1.7 | 13 |  |
| COc1cccc(NC(C(=O)c2c[nH]c3ccccc23)c2ccccc2)c1 (stereo not given) | 0.073 | 18 | Activity [3]: Non-Toxic; Activity [4]: Non-Toxic |
| COc1cccc(NC(C(=O)c2c[nH]c3ccccc23)c2cccc(C)c2)c1 (stereo not given) | 0.269 | 20 |  |
| COc1cc(NC(C(=O)c2c[nH]c3ccccc23)c2ccc(F)cc2)cc(OC)c1 (stereo not given) | 0.004 | 13 |  |
| COc1cc(NC(C(=O)c2c[nH]c3ccc(CCO)cc23)c2ccccc2)cc(OC)c1 (stereo not given) | 0.181 | 56 |  |
| COc1cccc(NC(C(=O)c2c[nH]c3cccc(Cl)c23)c2ccccc2)c1 (stereo not given) | 0.024 | 18 |  |
| COc1cc(CO)cc(NC(C(=O)c2c[nH]c3ccccc23)c2ccccc2)c1 (stereo not given) | 0.065 | 71 | metabolised at 0.25 h [5]: 85%; solubility ([6]; read-out: solubility): 50 µM (≈ 19.3 µg/mL); metabolised at 0.25 h [7]: 18% |
| COc1ccnc(NC(C(=O)c2c[nH]c3ccccc23)c2ccccc2)c1 (stereo not given) | 6.3 | 95 |  |
| COc1cccc(NC(C(=O)c2c[nH]c3ccccc23)c2ccc3nccnc3c2)c1 (stereo not given) | 1.2 | 19 |  |
| O=C(c1c[nH]c2ccccc12)C(Nc1ccc2[nH]c(=O)oc2c1)c1ccccc1 (stereo not given) | 6.1 | 15 |  |
| COc1cccc(NC(C(=O)c2c[nH]c3ccccc23)c2ccc(C#N)cc2)c1 (stereo not given) | 0.041 | 14 |  |
| COc1cc(NC(C(=O)c2c[nH]c3cccc(CO)c23)c2ccccc2)cc(OC)c1 (stereo not given) | 0.288 | 71 |  |
| COc1cccc(NC(C(=O)c2c[nH]c3c(C)cccc23)c2ccccc2)c1 (stereo not given) | 0.051 | > 135 |  |
| COc1cccc(NC(C(=O)c2c[nH]c3ccccc23)c2ccncc2)c1 (stereo not given) | 0.138 | 16 |  |
| COc1cc(NC(C(=O)c2c[nH]c3cccc(CCCO)c23)c2ccccc2)cc(OC)c1 (stereo not given) | 1.4 | 55 |  |
| COc1cc(F)cc(NC(C(=O)c2c[nH]c3ccccc23)c2ccccc2)c1 (stereo not given) | 0.02 | 22 |  |
| N#Cc1cccc(NC(C(=O)c2c[nH]c3ccccc23)c2ccccc2)c1 (stereo not given) | 2.1 | 14 |  |
| COc1cc(NC(C(=O)c2c[nH]c3ccccc23)c2ccccc2)cc(OCCCO)c1 (stereo not given) | 0.085 | 50 | metabolised at 0.25 h [5]: 67%; solubility ([6]; read-out: solubility): 30 µM (≈ 12.9 µg/mL); metabolised at 0.25 h [7]: 8% |

| SMILES | EC50 ([1]; Dengue virus, Rega, Vero, 96 h) [µM] | CC50 at 96 h [2] [µM] | also measured |
| --- | --- | --- | --- |
| COc1cccc(NC(C(=O)c2c[nH]c3ccccc23)c2ccccc2C)c1 (stereo not given) | 0.096 | 14 |  |
| COc1cccc(NC(C(=O)c2c[nH]c3ccccc23)c2cccnc2)c1 (stereo not given) | 0.138 | 71 |  |
| COc1cccc(NC(C(=O)c2c[nH]c3ccc(F)cc23)c2ccccc2)c1 (stereo not given) | 0.034 | 13 |  |
| COc1cccc(NC(C(=O)c2c[nH]c3cccc(F)c23)c2ccccc2)c1 (stereo not given) | 0.122 | 21 |  |
| COc1ccc(OC)c(NC(C(=O)c2c[nH]c3ccccc23)c2ccccc2)c1 (stereo not given) | 2.5 | 15 |  |
| O=C(c1c[nH]c2ccccc12)C(Nc1cccc(F)c1)c1ccccc1 (stereo not given) | 2.4 | 12 |  |
| CS(=O)(=O)c1cccc(NC(C(=O)c2c[nH]c3ccccc23)c2ccccc2)c1 (stereo not given) | 6.5 | 65 |  |
| COc1cccc(NC(C(=O)c2c[nH]c3ccccc23)c2cnccn2)c1 (stereo not given) | 0.837 | 65 |  |
| COc1cccc(NC(C(=O)c2c[nH]c3ccccc23)c2ccc(C)nc2)c1 (stereo not given) | 0.073 | 73 |  |
| COc1cncc(NC(C(=O)c2c[nH]c3ccccc23)c2ccccc2)n1 (stereo not given) | 0.484 | 68 |  |
| COc1cc(NC(C(=O)c2c[nH]c3ccccc23)c2ccc(F)cc2)cc(OCCO)c1 (stereo not given) | 0.013 | 46 | metabolised at 0.25 h [5]: 23%; solubility ([6]; read-out: solubility): 27 µM (≈ 11.7 µg/mL); metabolised at 0.25 h [7]: 7% |
| COc1cccc(NC(C(=O)c2c[nH]c3ccccc23)c2ccc(C)cc2)c1 (stereo not given) | 0.022 | 20 |  |
| COc1cccc(NC(C(=O)c2c[nH]c3ccccc23)c2cc(C)on2)c1 (stereo not given) | 0.59 | 50 |  |
| COc1cccc(NC(C(=O)c2c[nH]c3cc(F)ccc23)c2ccccc2)c1 (stereo not given) | 0.045 | 15 |  |
| COc1cccc(NC(C(=O)c2c[nH]c3c(F)cccc23)c2ccccc2)c1 (stereo not given) | 0.057 | 14 |  |
| COc1cccc(NC(C(=O)c2c[nH]c3ccccc23)c2ccco2)c1 (stereo not given) | 0.297 | 16 |  |
| O=C(c1c[nH]c2ccccc12)C(Nc1cccc(OC(F)(F)F)c1)c1ccccc1 (stereo not given) | 0.926 | 5 |  |
| COc1cccc(NC(C(=O)c2c[nH]c3ccccc23)c2ccccc2)c1OC (stereo not given) | 4.2 | > 129 |  |
| COc1cccc(NC(C(=O)c2c[nH]c3ccccc23)c2ccc(F)cc2)c1 (stereo not given) | 0.025 | 14 |  |
| COc1cccc(NC(C(=O)c2c[nH]c3ccccc23)c2ccc(S(C)(=O)=O)cc2)c1 (stereo not given) | 1.6 | > 115 |  |
| COc1cccc(NC(C(=O)c2c[nH]c3ccccc23)c2cncnc2)c1 (stereo not given) | 0.391 | 100 |  |
| COc1cc(NC(C(=O)c2c[nH]c3c(CCS(C)(=O)=O)cccc23)c2ccccc2)cc(OC)c1 (stereo not given) | 0.406 | > 102 |  |
| COc1cccc(NC(C(=O)c2c[nH]c3ccccc23)c2ccccc2)n1 (stereo not given) | 0.288 | 16 |  |
| O=C(c1c[nH]c2ccccc12)C(Nc1cccnc1)c1ccccc1 (stereo not given) | 5 | 54 |  |
| COc1cc(NC(C(=O)c2c[nH]c3ccccc23)c2ccccc2)cc(OCCO)c1 (racemic) |  |  | EC50 ([1]; vero): 0.059 µM; Drug metabolism ([5]; microsomes, 0.25 h): 37%; solubility [6]: 60 µM (≈ 25 µg/mL); Drug metabolism ([7]; microsomes, 0.25 h): 13%; CC50 [8]: 47 µM |
| COc1cc(NC(C(=O)c2c[nH]c3ccccc23)c2ccccc2)cc(OCCO)c1 (single isomer, unassigned; (-)) |  |  | EC50 ([1]; vero): 0.456 µM; CC50 [8]: 77 µM |
